ChEMBL document CHEMBL2346611, “Preliminary structure-activity relationships and biological evaluation of novel antitubercular indolecarboxamide derivatives against drug-susceptible and drug-resistant Mycobacterium tuberculosis strains” (J Med Chem, 2013)
In brackets after ≈: the same amount, converted by molar mass. Activity calls are given as the source filed them. No cut-off for these calls is given here.

Tests used:
[1] = test system: Mycobacterium tuberculosis; experiment: Antitubercular activity against Mycobacterium tuberculosis H37Rv; assay type: functional
In short: (§1)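 Mycobacterium tuberculosis strains were used: H37Rv, and clinical strains from KwaZulu-Natal (MDR KZN494 and V2475; XDR TF274 and R506). Growth was read by microplate Alamar Blue assay. MIC is the lowest drug concentration giving at least a 90% reduction of the bacterial growth signal. Values are the average of three individual measurements.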

[2] = Selectivity index, ratio of IC50 for african green monkey vero cells to MIC90 for Mycobacterium tuberculosis H37Rv; assay type: functional
[3] = test system: Mycobacterium tuberculosis; experiment: Antitubercular activity against Mycobacterium tuberculosis H37Rv in 300 mg/kg, po dosed Balb/c mouse serum measured after 7 days by serum inhibition titration based microplate Alamar Blue assay; assay type: functional, organism-based; parameters: dose 300 mg/kg
In short: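 Six-week-old female BALB/c mice got a single oral gavage of 100 or 300 mg/kg, ground to a suspension in 0.5% carboxymethyl cellulose. Controls were isoniazid 10 mg/kg and vehicle. Cardiac blood was taken at 15, 30 and 60 min and serum separated. Serum was two-fold serially diluted, 10^4 CFU H37Rv added, incubated 7 days and read by MABA.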

[4] = test system: Mycobacterium tuberculosis; experiment: Antitubercular activity against drug-susceptible Mycobacterium tuberculosis V4207 by microplate Alamar Blue assay; assay type: functional
Vero = experiment: Cytotoxicity against african green monkey Vero cells by microplate Alamar Blue assay; assay type: cell-based; details: Chlorocebus sabaeus
In short: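 Cytotoxicity was measured on Vero cells in microplate Alamar Blue assay format.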

[5] = test system: Mycobacterium tuberculosis; experiment: Antitubercular activity against Mycobacterium tuberculosis H37Rv by microplate Alamar Blue assay; assay type: functional; in short: as §1
[6] = test system: Mycobacterium tuberculosis; experiment: Ratio of isoniazid MIC to compound MIC for Mycobacterium tuberculosis H37Rv; assay type: functional
[7] = test system: Mycobacterium tuberculosis; experiment: Antitubercular activity against Mycobacterium tuberculosis H37Rv after 21 days by spectrophotometric analysis; assay type: functional; details: 504 h

| SMILES | MIC90 [5] [µM] | further results |
| --- | --- | --- |
| COc1nc2ccc(Br)cc2cc1[C@@H](c1ccccc1)[C@@](O)(CCN(C)C)c1cccc2ccccc12 [BEDAQUILINE] | – | MIC90 [1]: 0.05 µM (≈ 0.0278 µg/mL) |
| Cc1cc(C)c2cc(C(=O)NC3CCCCCC3)[nH]c2c1 | 0.055 (≈ 0.0156 µg/mL) | Selectivity Index [2]: >3600; Activity [3]: inactive; MIC90 [4]: 0.11 µM (≈ 0.0313 µg/mL); IC50 (Vero): > 200 µM; Ratio [6]: 5 |
| O=C(NC12CC3CC(CC(C3)C1)C2)c1cc2cc(Cl)ccc2[nH]1 | 0.38 (≈ 0.125 µg/mL) | – |
| Cc1cc(C)c2cc(C(=O)NC3CCCCC3)n(C)c2c1 | 450 (≈ 128 µg/mL) | – |
| Cc1cc(C)c2cc(C(=O)NC34CC5CC(CC(C5)C3)C4)oc2c1 | 3.1 (≈ 1 µg/mL) | – |
| Cc1cc(C)c2cc(C(=O)NC3CCCCCCC3)oc2c1 | 27 (≈ 8.08 µg/mL) | – |
| O=C(NC1CCCCCCC1)c1cc2c(C(F)(F)F)cc(C(F)(F)F)cc2[nH]1 | 0.04 (≈ 0.0163 µg/mL) | – |
| O=C(NC1CCCCCC1)c1cc2c(F)cc(F)cc2[nH]1 | 0.86 (≈ 0.251 µg/mL) | – |
| CCCCCCNC(=O)c1cc2c(C)cc(C)cc2o1 | 59 (≈ 16.1 µg/mL) | – |
| Cc1cc(C)c2cc(C(=O)N3CCCCC3)[nH]c2c1 | > 499 | – |
| Cc1cc(C)c2nc(C(=O)NC3C4CC5CC(C4)CC3C5)[nH]c2c1 (stereo not given) | 1.5 (≈ 0.485 µg/mL) | – |
| Cc1cc(C)c2cc(C(=O)NC3CC4CCC3C4)oc2c1 (stereo not given) | 113 (≈ 32 µg/mL) | – |
| Cc1cc(C)c2nc(C(=O)NC3CCCCCCC3)[nH]c2c1 | 1.7 (≈ 0.509 µg/mL) | – |
| Cc1cc(C)c2cc(C(=O)NC3CC3)[nH]c2c1 | 561 (≈ 128 µg/mL) | – |
| Cc1cc(C)c2cc(C(=O)Nc3ccc(C)c(F)c3)[nH]c2c1 | 1.7 (≈ 0.504 µg/mL) | IC50 (Vero): > 200 µM |
| O=[N+]([O-])c1cn2c(n1)OC[C@@H](OCc1ccc(OC(F)(F)F)cc1)C2 [PRETOMANID] | – | MIC90 [7]: 0.04 µM (≈ 0.0144 µg/mL) |
| Cc1cc(C)c2c(C(=O)NC3CCCCCC3)c[nH]c2c1 | 200 (≈ 56.9 µg/mL) | – |
| Cc1cc(C)c2c(C(=O)NC3C4CC5CC(C4)CC3C5)c[nH]c2c1 (stereo not given) | 200 (≈ 64.5 µg/mL) | – |
| Cc1cc(C)c2cc(C(=O)NC3CCN(C)CC3)[nH]c2c1 | 448 (≈ 128 µg/mL) | – |
| COc1cc2[nH]c(C(=O)NC3CCCCCCC3)cc2cn1 | 6.6 (≈ 1.99 µg/mL) | – |
| Cc1cc(C)c2cc(C(=O)NC34CC5CC(CC(C5)C3)C4)[nH]c2c1 | 0.012 (≈ 0.00387 µg/mL) | Selectivity Index [2]: >16600; Activity [3]: inactive; IC50 (Vero): > 200 µM |
| Cc1cc(C)c2cc(C(=O)N(C)C3CCCCC3)[nH]c2c1 | 450 (≈ 128 µg/mL) | – |
| COc1ccc2cc(C(=O)NC34CC5CC(CC(C5)C3)C4)[nH]c2c1 | 0.77 (≈ 0.25 µg/mL) | – |

| SMILES | MIC90 [5] [µM] | further results |
| --- | --- | --- |
| Cc1cc(C)c2cc(C(=O)NC3C4CC5CC(C4)CC3C5)[nH]c2c1 (stereo not given) | 0.012 (≈ 0.00387 µg/mL) | Selectivity Index [2]: >16600; Activity [3]: inactive; IC50 (Vero): > 200 µM |
| O=C(NC12CC3CC(CC(C3)C1)C2)c1cc2ccc(O)cc2[nH]1 | 13 (≈ 4.04 µg/mL) | – |
| NNC(=O)c1ccncc1 [ISONIAZID] | 0.29 (≈ 0.0398 µg/mL) | – |
| Cc1cc(C)c2cc(C(=O)NC3CCCCC3)[nH]c2c1 | 0.93 (≈ 0.251 µg/mL) | MIC90 [4]: 0.93 µM (≈ 0.251 µg/mL); IC50 (Vero): > 200 µM |
| Cc1cc(C)c2c(C(=O)NC3CCCCCCC3)c[nH]c2c1 | 200 (≈ 59.7 µg/mL) | – |
| Cc1cc(C)c2cc(C(=O)Nc3ccccc3)[nH]c2c1 | 3.8 (≈ 1 µg/mL) | IC50 (Vero): > 200 µM |
| Cc1cc(C)c2cc(C(=O)NC3CCCCCCC3)[nH]c2c1 | 0.013 (≈ 0.00388 µg/mL) | Selectivity Index [2]: 4100; Activity [3]: Active; MIC90 [4]: 0.026 µM (≈ 0.00776 µg/mL); IC50 (Vero): 54 µM |
| Cc1cc(C)c2nc(C(=O)NC34CC5CC(CC(C5)C3)C4)[nH]c2c1 | 0.39 (≈ 0.126 µg/mL) | – |
| O=C(NC1CCCCCC1)c1cc2c(C(F)(F)F)cc(C(F)(F)F)cc2[nH]1 | 0.64 (≈ 0.251 µg/mL) | – |
| O=C(NC12CC3CC(CC(C3)C1)C2)c1cc2cc(Cl)ccc2o1 | ≥ 388 | – |
| Cc1cc(C)c2cc(C(=O)NC3CCCCCC3)oc2c1 | 56 (≈ 16 µg/mL) | – |
| Cc1ccc(NC(=O)c2cc3ccccc3[nH]2)cc1F | 477 (≈ 128 µg/mL) | – |
| Cc1cc(C)c2cc(C(=O)NCC3CCCCC3)[nH]c2c1 | 0.88 (≈ 0.25 µg/mL) | IC50 (Vero): > 200 µM |
| Cc1cc(C)c2cc(C(=O)NC3CCN(C(C)C)CC3)[nH]c2c1 | 204 (≈ 63.9 µg/mL) | – |
| O=C(NC1CCCCC1)c1cc2ccccc2[nH]1 | > 528 | – |
| Cc1cc(C)c2cc(C(=O)Nc3ccncc3)[nH]c2c1 | 240 (≈ 63.7 µg/mL) | – |
| Cc1cc(C)c2cc(C(=O)NC3CCCN(C)CC3)[nH]c2c1 (stereo not given) | 428 (≈ 128 µg/mL) | – |
| Cc1cc(C)c2c(C(=O)NC34CC5CC(CC(C5)C3)C4)c[nH]c2c1 | 200 (≈ 64.5 µg/mL) | – |
| O=C(NC1CCCCCCC1)c1cc2c(F)cc(F)cc2[nH]1 | 0.1 (≈ 0.0306 µg/mL) | – |
| Cc1cc(C)c2nc(C(=O)NC3CCCCCC3)[nH]c2c1 | > 224 | – |
| O=C(NC1CCCCCCC1)c1cc2cc(Cl)ccc2o1 | 26 (≈ 7.95 µg/mL) | – |
| COc1cc2[nH]c(C(=O)NC34CC5CC(CC(C5)C3)C4)cc2cn1 | 1.5 (≈ 0.488 µg/mL) | – |
